Measurements of several laboratories.
Target: Dual specificity tyrosine-phosphorylation-regulated kinase 3 (DYRK3, Homo sapiens, UniProt O43781)

Structure (SMILES) | observed | mode | method | tested at | measurement | value
COc1cc(Nc2cnc(C#N)c(O[C@H](C)CN(C)C)n2)ncc1-c1cnn(C)c1 | enzyme activity | inhibitor | radiometric | 1 µM | remaining activity | 98%
CN(c1ncccc1CNc1nc(Nc2ccc3c(c2)CC(=O)N3)ncc1C(F)(F)F)S(C)(=O)=O | enzyme activity | inhibitor | – | 1 µM | inhibition | 66.8%
O=C1Nc2ccc(Cl)cc2C1=Cc1cc(Cl)c(O)c(Cl)c1 | cell-free assay | – | – | 0.5 µM | remaining signal | 91.8%
COc1cc(-c2cc(-c3ccc(N4CCNCC4)cc3)cnc2C)cc(OC)c1OC | enzyme activity | inhibitor | – | 0.1 µM | inhibition | 1%
CCCS(=O)(=O)Nc1ccc(F)c(C(=O)c2c[nH]c3ncc(-c4ccc(Cl)cc4)cc23)c1F | enzyme activity | inhibitor | – | 1 µM | inhibition | < 10%
Cn1cncc1C1=CN(c2ncnc3[nH]cnc23)CCS1 | enzyme activity | inhibitor | radiometric | 2 µM | inhibition | 90.9%
O=C(O)c1ccc2c(c1)nc(NCCc1cccc(F)c1)c1ncncc12 | enzyme activity | inhibitor | radiometric | 1 µM | remaining activity | 17%
Nc1nc(Nc2ccccc2)sc1C(=O)c1c(F)cccc1F | enzyme activity | inhibitor | – | 10 µM | remaining activity | 83%
O=C(O)c1ccc2c(c1)nc(NCCc1cccc(Cl)c1)c1ncncc12 | enzyme activity | inhibitor | radiometric | 1 µM | remaining activity | 37%
COc1cc2ncnc(Nc3ccc(Oc4ccccc4)c(C)c3C)c2cc1OC | enzyme activity | inhibitor | – | 1 µM | inhibition | -3%
O=C(O)c1ccc2c(c1)nc(Nc1cccc(F)c1)c1ncncc12 | enzyme activity | inhibitor | radiometric | 1 µM | remaining activity | 9%
Cn1cnc(Br)c1C1=CN(c2ncnc3[nH]cnc23)CCS1 | enzyme activity | inhibitor | radiometric | 50 nM | inhibition | 49.8%
O=C(O)c1ccc2c(c1)nc(Nc1ccc(F)c(Cl)c1)c1ncncc12 | enzyme activity | inhibitor | radiometric | 1 µM | remaining activity | 8%
COc1cc(/C=C/C(=O)CC(=O)/C=C/c2ccc(O)c(OC)c2)ccc1O | enzyme activity | inhibitor | – | 1 µM | activity vs control | 11%
